Experimental data as given in the RNAGym collection of RNA variant scans (doi:10.1126/science.aae0568).
Variants at the floor of the assay were thinned out.

B1: tRNA (parent)
chain: GUUCCGUUGGCGUAAUGGUAACGCGUCUCCCUCCUAAGGAGAAGACUGCGGGUUCGAGUCCCGUACGGAACG

Variants of: B1
Experiment: yeast fitness relative to wild type (ratio to wild type); higher = fitter; tRNA-Arg(CCU), competitive growth, 37 C, YPD
Outline: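 Amplicons of the tRNA-Arg(CCU) gene were sequenced, 100-nucleotide paired-end, from the start population and from each end population of a pooled yeast competition. The competition, in six parallel replicates, lasted 24 hours in YPD at 37°C. Fitness relative to wild type was calculated from changes in genotype frequencies. Genotypes had to have ≥ 100 starting reads, and estimates < 0.5 were set to 0.5.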

Variant	yeast fitness
C5A C30G C31G U32C G63A	≤ 0.5
C5A G18A G25A C31U C61U	0.562
C5A C49U A65U G67C	≤ 0.5
C5A C31G G51A	0.577
C5A C24G C62A	≤ 0.5
C5A C31G C46A	0.54
C5A A43C A69U A70C	0.769
C5A C33A A65U	≤ 0.5
C5A G12A U35G A69C	≤ 0.5
C5A C34U A36C A40C C55A C66U	≤ 0.5
C5A G12A A45G	0.551
C5A G17C G18C C61G	≤ 0.5
C5A C24A U26G A43C A69U	≤ 0.5
C5A A40U A65U	0.636
C5A C22G C29A A43U	0.574
C5A G17A G67C	0.662
C5A C11U C46U G50C	0.709
C5A A40G A65G	0.605
C5A G10C A43G G58C C66G	≤ 0.5
C5A G23C G48C C61A	≤ 0.5
C5A G17C A57G C66U	≤ 0.5

Variant	yeast fitness
C5A C29G A36U A43G	≤ 0.5
C5A C29A A57G	≤ 0.5
C5A C24U A36C C66U	≤ 0.5
C5A C22U G51C	≤ 0.5
C5A G38C G51A G58A	0.506
C5A G18C G50C C60G A70G	≤ 0.5
C5A C31G A37G	0.538
C5A A40U G41C	0.614
C5A G39A G56C	≤ 0.5
C5A A65U	0.723
C5A C22A A40G	≤ 0.5
C5A C24G U26A C29G A43U	≤ 0.5
C5A G18C	0.569
C5A G23A C24U	0.561
C5A C34G G58A G67A	≤ 0.5
C5A A37C C55A G56C	≤ 0.5
C5A C34A G68C	≤ 0.5
C5A G17C A70C	≤ 0.5
C5A C27G C31G U59C	≤ 0.5
C5A C30A A36U G41C G51C	0.65
C5A C24U A36C	≤ 0.5

Variant	yeast fitness
C5A A21C A43U C46G	0.541
C5A G9C A36U G50A	0.536
C5A G25C A57C G67A A69U	0.525
C5A C62U A70C	0.616
C5A C11G A57G	≤ 0.5
C5A G12A U47A	≤ 0.5
C5A G9A	0.975
C5A G9C	0.627
C5A C31U G51C	0.807
C5A A37U A57G G63C	0.733
C5A A40G	0.713
C5A C11G A42U U53A	≤ 0.5
C5A G6A U7A A43U G44A C46A G63A G68C A69G	0.532
C5A C24U C29U C30A A37C A65C	0.549
C5A C34A	0.606
C5A C34G	0.589
C5A C30U G68A	≤ 0.5
C5A C27U G39C C49U C55U	≤ 0.5
C5A C24U A43C G58A	≤ 0.5
C5A C34G U53A	≤ 0.5
C5A C24U C62A A69C	≤ 0.5

Variant	yeast fitness
C5A A21G U32G	≤ 0.5
C5A G39A C49U G56C	≤ 0.5
C5A C11G G17A A37U C49A	≤ 0.5
C5A G17C G18C	0.579
C5A G17C C30A A65C	≤ 0.5
C5A C24U C46A	0.519
C5A C22U G39A C61U	0.503
C5A G25C C30U	0.576
C5A A42C G63C	≤ 0.5
C5A A42C G63A	≤ 0.5
C5A G18A C30U G48C	≤ 0.5
C5A C11U C31U C49G C61A	≤ 0.5
C5A A43G C55U C66G	≤ 0.5
C5A C62U A69C	0.738
C5A C11U U13C	0.57
C5A G12A C60G	≤ 0.5
C5A C31U C55U	0.6
C5A A57G C66U	≤ 0.5
C5A C11G C33A G38A C46G A70U	≤ 0.5
C5A C24G G56A C62A	≤ 0.5
